Assay results published in ChEMBL document CHEMBL5303300, “EUbOPEN Chemogenomics Library - Multiplex” (2023).
“And” between values parts separate entries of the source, which are not always exact repeats. Equal entries are not always repeated.

Assays:
Type in all cases: toxicity, cell-based
[1] = test system: U2OS; assay: Multiplex assay against U2OS; conditions: human, number of replicates 2
Procedure, shortened: (§1)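 Compound was added to live cells that had been stained at seeding with Hoechst33342, BioTracker Green Microtubule Cytoskeleton Dye, MitoTracker Red and Annexin V Alexa Fluor 680, and imaging followed on a CQ1 microscope at 37°C and 5% CO2. CellPathfinder machine-learning gating divided cells into Hoechst high-intensity objects or normal cells, normal cells into healthy, pyknosed or fragmented nuclei, and pyknosed cells into mitotic or apoptotic. Tubulin, mitochondrial-mass and membrane-permeability phenotypes are per cents of healthy-nucleus cells.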

[2] = test system: HEK-293T; assay: Multiplex assay against HEK293T; conditions: human, number of replicates 2; procedure, shortened: as §1
[3] = test system: Fibroblast; assay: Multiplex assay against human fibroblast; conditions: number of replicates 2; procedure, shortened: as §1
[4] = 12 h, 1 µM, compound concentration 1 uM
[5] = 12 h, 10 µM, compound concentration 10 uM
[6] = 24 h, 1 µM, compound concentration 1 uM
[7] = 24 h, 10 µM, compound concentration 10 uM
[8] = 48 h, 1 µM, compound concentration 1 uM
[9] = 48 h, 10 µM, compound concentration 10 uM

COc1cc(C(=O)NC2CCN(C)CC2)ccc1Nc1ncc(C(F)(F)F)c(NCc2ccc(C)cc2N(C)S(C)(=O)=O)n1.O=CO.O=CO
Population Apoptotic (%) [1, 4]: 50% and 69%
Population Fragmented Nuclei (%) [1, 4]: 6% and 5%
Population Healthy Nuclei (%) [1, 4]: 81% and 80%
Population Hoechst High Intensity Objects (%) [1, 4]: 0%
Population Membrane Permeable-Phenotype (%) [1, 4]: 7% and 20%
Population Mitotic Cells (%) [1, 4]: 50% and 30%
Population Normal (%) [1, 4]: 100%
Population Pyknosed Nuclei (%) [1, 4]: 12% and 14%
Population Tubulin-Different-Phenotype (%) [1, 4]: 38% and 40%
Population Apoptotic (%) [1, 5]: 66% and 81%
Population Healthy Nuclei (%) [1, 5]: 25%
Population Hoechst High Intensity Objects (%) [1, 5]: 1% and 3%
Population Membrane Permeable-Phenotype (%) [1, 5]: 38% and 48%
Population Mitochondria Different-Phenotype (%) [1, 5]: 84% and 69%
Population Mitotic Cells (%) [1, 5]: 33% and 18%
Population Normal (%) [1, 5]: 98% and 96%
Population Pyknosed Nuclei (%) [1, 5]: 47% and 66%
Population Tubulin-Different-Phenotype (%) [1, 5]: 100% and 96%
Population Apoptotic (%) [1, 6]: 42% and 74%
Population Fragmented Nuclei (%) [1, 6]: 4% and 5%
Population Healthy Nuclei (%) [1, 6]: 74% and 79%
Population Hoechst High Intensity Objects (%) [1, 6]: 0%
Population Membrane Permeable-Phenotype (%) [1, 6]: 4% and 8%
Population Mitochondria Different-Phenotype (%) [1, 6]: 30% and 36%
Population Mitotic Cells (%) [1, 6]: 57% and 25%
Population Normal (%) [1, 6]: 100%
Population Pyknosed Nuclei (%) [1, 6]: 21% and 15%
Population Tubulin-Different-Phenotype (%) [1, 6]: 26% and 35%
Population Apoptotic (%) [1, 7]: 96% and 93%
Population Healthy Nuclei (%) [1, 7]: 6% and 7%
Population Hoechst High Intensity Objects (%) [1, 7]: 3% and 5%
Population Membrane Permeable-Phenotype (%) [1, 7]: 75% and 80%
Population Mitochondria Different-Phenotype (%) [1, 7]: 100% and 86%
Population Mitotic Cells (%) [1, 7]: 4% and 6%
Population Normal (%) [1, 7]: 96% and 94%
Population Pyknosed Nuclei (%) [1, 7]: 43% and 78%
Population Tubulin-Different-Phenotype (%) [1, 7]: 100% and 93%
Population Apoptotic (%) [1, 8]: 64% and 83%
Population Fragmented Nuclei (%) [1, 8]: 12% and 4%
Population Healthy Nuclei (%) [1, 8]: 50% and 68%
Population Hoechst High Intensity Objects (%) [1, 8]: 1% and 0%
Population Membrane Permeable-Phenotype (%) [1, 8]: 6% and 7%
Population Mitochondria Different-Phenotype (%) [1, 8]: 20% and 28%
Population Mitotic Cells (%) [1, 8]: 35% and 16%
Population Normal (%) [1, 8]: 98% and 99%
Population Pyknosed Nuclei (%) [1, 8]: 37% and 26%
Population Tubulin-Different-Phenotype (%) [1, 8]: 24% and 46%
Population Apoptotic (%) [1, 9]: 92%
Population Healthy Nuclei (%) [1, 9]: 5% and 9%
Population Hoechst High Intensity Objects (%) [1, 9]: 0% and 3%
Population Membrane Permeable-Phenotype (%) [1, 9]: 100% and 73%
Population Mitochondria Different-Phenotype (%) [1, 9]: 66% and 73%
Population Mitotic Cells (%) [1, 9]: 7%
Population Normal (%) [1, 9]: 100% and 96%
Population Pyknosed Nuclei (%) [1, 9]: 49% and 76%
Population Tubulin-Different-Phenotype (%) [1, 9]: 100%
Population Apoptotic (%) [2, 4]: 57% and 71%
Population Fragmented Nuclei (%) [2, 4]: 5% and 6%
Population Healthy Nuclei (%) [2, 4]: 81% and 84%
Population Hoechst High Intensity Objects (%) [2, 4]: 13% and 16%
Population Membrane Permeable-Phenotype (%) [2, 4]: 4% and 0%
Population Mitochondria Different-Phenotype (%) [2, 4]: 50% and 59%
Population Mitotic Cells (%) [2, 4]: 42% and 28%
Population Normal (%) [2, 4]: 86% and 83%
Population Pyknosed Nuclei (%) [2, 4]: 13% and 9%
Population Tubulin-Different-Phenotype (%) [2, 4]: 89% and 95%
Total Cell Count [2, 4]: 378 and 461
Population Apoptotic (%) [2, 5]: 86% and 89%
Population Fragmented Nuclei (%) [2, 5]: 7% and 6%
Population Healthy Nuclei (%) [2, 5]: 45% and 62%
Population Hoechst High Intensity Objects (%) [2, 5]: 23%
Population Membrane Permeable-Phenotype (%) [2, 5]: 6% and 0%
Population Mitochondria Different-Phenotype (%) [2, 5]: 74% and 85%
Population Mitotic Cells (%) [2, 5]: 13% and 10%
Population Normal (%) [2, 5]: 76%
Population Pyknosed Nuclei (%) [2, 5]: 47% and 31%
Population Tubulin-Different-Phenotype (%) [2, 5]: 87% and 92%
Total Cell Count [2, 5]: 288 and 266
Population Apoptotic (%) [2, 6]: 73% and 60%
Population Fragmented Nuclei (%) [2, 6]: 9% and 10%
Population Healthy Nuclei (%) [2, 6]: 83% and 80%
Population Hoechst High Intensity Objects (%) [2, 6]: 12%
Population Membrane Permeable-Phenotype (%) [2, 6]: 5% and 1%
Population Mitochondria Different-Phenotype (%) [2, 6]: 17%
Population Mitotic Cells (%) [2, 6]: 26% and 40%
Population Normal (%) [2, 6]: 87%
Population Pyknosed Nuclei (%) [2, 6]: 7% and 8%
Population Tubulin-Different-Phenotype (%) [2, 6]: 70% and 79%
Total Cell Count [2, 6]: 658 and 751
Population Apoptotic (%) [2, 7]: 84% and 81%
Population Fragmented Nuclei (%) [2, 7]: 8% and 3%
Population Healthy Nuclei (%) [2, 7]: 35% and 51%
Population Hoechst High Intensity Objects (%) [2, 7]: 22% and 23%
Population Membrane Permeable-Phenotype (%) [2, 7]: 7% and 5%
Population Mitochondria Different-Phenotype (%) [2, 7]: 71% and 68%
Population Mitotic Cells (%) [2, 7]: 15% and 18%
Population Normal (%) [2, 7]: 77% and 76%
Population Pyknosed Nuclei (%) [2, 7]: 55% and 44%
Population Tubulin-Different-Phenotype (%) [2, 7]: 86% and 95%
Total Cell Count [2, 7]: 363 and 344
Population Apoptotic (%) [2, 8]: 41% and 21%
Population Fragmented Nuclei (%) [2, 8]: 15% and 16%
Population Healthy Nuclei (%) [2, 8]: 81% and 79%
Population Hoechst High Intensity Objects (%) [2, 8]: 16% and 14%
Population Membrane Permeable-Phenotype (%) [2, 8]: 1% and 3%
Population Mitochondria Different-Phenotype (%) [2, 8]: 3% and 1%
Population Mitotic Cells (%) [2, 8]: 58% and 78%
Population Normal (%) [2, 8]: 83% and 85%
Population Pyknosed Nuclei (%) [2, 8]: 3%
Population Tubulin-Different-Phenotype (%) [2, 8]: 51% and 37%
Total Cell Count [2, 8]: 1721 and 1697
Population Apoptotic (%) [2, 9]: 82% and 77%
Population Fragmented Nuclei (%) [2, 9]: 8% and 4%
Population Healthy Nuclei (%) [2, 9]: 22% and 25%
Population Hoechst High Intensity Objects (%) [2, 9]: 25% and 22%
Population Membrane Permeable-Phenotype (%) [2, 9]: 4% and 2%
Population Mitochondria Different-Phenotype (%) [2, 9]: 55% and 76%
Population Mitotic Cells (%) [2, 9]: 17% and 22%
Population Normal (%) [2, 9]: 74% and 77%
Population Pyknosed Nuclei (%) [2, 9]: 68% and 69%
Population Tubulin-Different-Phenotype (%) [2, 9]: 93% and 95%
Total Cell Count [2, 9]: 374 and 336
Population Apoptotic (%) [3, 4]: 44% and 53%
Population Fragmented Nuclei (%) [3, 4]: 24% and 14%
Population Healthy Nuclei (%) [3, 4]: 64% and 61%
Population Hoechst High Intensity Objects (%) [3, 4]: 1% and 0%
Population Membrane Permeable-Phenotype (%) [3, 4]: 8% and 11%
Population Mitochondria Different-Phenotype (%) [3, 4]: 3% and 4%
Population Mitotic Cells (%) [3, 4]: 55% and 46%
Population Normal (%) [3, 4]: 98% and 100%
Population Pyknosed Nuclei (%) [3, 4]: 10% and 24%
Population Tubulin-Different-Phenotype (%) [3, 4]: 64% and 46%
Total Cell Count [3, 4]: 277 and 215
Population Apoptotic (%) [3, 5]: 63% and 46%
Population Fragmented Nuclei (%) [3, 5]: 6% and 16%
Population Healthy Nuclei (%) [3, 5]: 27% and 55%
Population Hoechst High Intensity Objects (%) [3, 5]: 0%
Population Membrane Permeable-Phenotype (%) [3, 5]: 6% and 8%
Population Mitochondria Different-Phenotype (%) [3, 5]: 15%
Population Mitotic Cells (%) [3, 5]: 36% and 53%
Population Normal (%) [3, 5]: 100% and 99%
Population Pyknosed Nuclei (%) [3, 5]: 66% and 27%
Population Tubulin-Different-Phenotype (%) [3, 5]: 67% and 69%
Total Cell Count [3, 5]: 168 and 259
Population Apoptotic (%) [3, 6]: 63% and 64%
Population Fragmented Nuclei (%) [3, 6]: 21% and 17%
Population Healthy Nuclei (%) [3, 6]: 70% and 66%
Population Hoechst High Intensity Objects (%) [3, 6]: 1% and 0%
Population Membrane Permeable-Phenotype (%) [3, 6]: 4% and 6%
Population Mitochondria Different-Phenotype (%) [3, 6]: 9% and 6%
Population Mitotic Cells (%) [3, 6]: 36% and 35%
Population Normal (%) [3, 6]: 98% and 100%
Population Pyknosed Nuclei (%) [3, 6]: 8% and 16%
Population Tubulin-Different-Phenotype (%) [3, 6]: 53% and 38%
Total Cell Count [3, 6]: 268 and 243
Population Apoptotic (%) [3, 7]: 94% and 92%
Population Fragmented Nuclei (%) [3, 7]: 5% and 12%
Population Healthy Nuclei (%) [3, 7]: 9% and 16%
Population Hoechst High Intensity Objects (%) [3, 7]: 0% and 1%
Population Mitochondria Different-Phenotype (%) [3, 7]: 23% and 62%
Population Mitotic Cells (%) [3, 7]: 5% and 7%
Population Normal (%) [3, 7]: 99% and 98%
Population Pyknosed Nuclei (%) [3, 7]: 85% and 70%
Population Tubulin-Different-Phenotype (%) [3, 7]: 84% and 77%
Total Cell Count [3, 7]: 135 and 166
Population Apoptotic (%) [3, 8]: 94% and 90%
Population Fragmented Nuclei (%) [3, 8]: 27% and 25%
Population Healthy Nuclei (%) [3, 8]: 66% and 65%
Population Hoechst High Intensity Objects (%) [3, 8]: 0%
Population Membrane Permeable-Phenotype (%) [3, 8]: 6% and 5%
Population Mitochondria Different-Phenotype (%) [3, 8]: 5% and 2%
Population Mitotic Cells (%) [3, 8]: 5% and 9%
Population Normal (%) [3, 8]: 99%
Population Pyknosed Nuclei (%) [3, 8]: 6% and 8%
Population Tubulin-Different-Phenotype (%) [3, 8]: 43% and 20%
Total Cell Count [3, 8]: 267 and 253
Population Apoptotic (%) [3, 9]: 97% and 96%
Population Fragmented Nuclei (%) [3, 9]: 27% and 31%
Population Healthy Nuclei (%) [3, 9]: 16% and 15%
Population Hoechst High Intensity Objects (%) [3, 9]: 0%
Population Membrane Permeable-Phenotype (%) [3, 9]: 31% and 30%
Population Mitochondria Different-Phenotype (%) [3, 9]: 9% and 26%
Population Mitotic Cells (%) [3, 9]: 2% and 3%
Population Normal (%) [3, 9]: 100%
Population Pyknosed Nuclei (%) [3, 9]: 56% and 53%
Population Tubulin-Different-Phenotype (%) [3, 9]: 81% and 78%
Total Cell Count [3, 9]: 132 and 153
